Experimental data taken from ChEMBL document CHEMBL1145097 (J Med Chem, 2003).

Columns and labels:
[1] = LogD value was determined; type: physicochemical; conditions: octanol/water
Summary of the method: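 log D determined by an HPLC method.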

[2] = target: Metabotropic glutamate receptor 5 (Rattus norvegicus, UniProt P31424); experiment: Tested for displacement of [3H]3-methoxy-5-(pyridin-2-ylethynyl) pyridine from Metabotropic glutamate receptor 5 in rat cortical membrane; type: cell membranes
Summary of the method: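 Rat cortical membranes; displacement of [3H]-3-methoxy-5-(pyridin-2-ylethynyl)pyridine bound to native mGlu5. Geometric mean with standard deviation and number of replicates.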

[3] = target: Metabotropic glutamate receptor 5 (Homo sapiens, UniProt P41594); experiment: Tested in vitro against human recombinant Metabotropic glutamate receptor 5 stably expressed in LtK cells by [Ca2+] flux assay using glutamate as agonist
Rattus norvegicus [4] = experiment: In vivo intraperitoneal effective dose to block fear conditioning in rats was determined by FPS (fear potentiated startle) model of anxiety; type: functional; conditions: ip
Summary of the method: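 Fear-potentiated startle anxiety model in rats. Compound given ip and measurement taken 1 h after administration. 8 rats/group. ED50 reported as mean, with ED50 values from individual experiments (95% confidence interval).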

Rattus norvegicus [5] = experiment: Amount in vivo in rat cerebrospinal fluid (CSF) after oral dose of 30 mg/Kg; conditions: read-out: CSF levels
[6] = target: Metabotropic glutamate receptor 1 (Homo sapiens, UniProt Q13255); experiment: Tested for in vitro antagonistic activity against Metabotropic glutamate receptor 1; type: functional
Summary of the method: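 Ca2+ flux assay at mGlu1a, with compounds tested in both agonist and antagonist modes. Initial screen at 10 µM; concentration-response curves generated where inhibition was seen.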

Rattus norvegicus [7] = experiment: Amount in vivo in rat brain after intraperitoneal dose of 3 mg/Kg; type: ADME, organism-based; conditions: ip, read-out: Brain level
Summary of the method: (§1)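 Rats given 3 mg/kg ip; brain (hippocampus) and plasma drug levels measured 1 h after dosing. Mean ± SEM, n = rats per group.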

[8] = target: T1, Glutamate receptor ionotropic, NMDA 2B (Homo sapiens, UniProt Q05586+Q13224); experiment: Tested for in vitro antagonistic activity against human N-methyl-D-aspartate glutamate receptor 2B; type: functional
Summary of the method: (§2)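 Cell line stably expressing recombinant human NR1A/2B NMDA receptors. Inhibition of NMDA/glycine-evoked rise in intracellular Ca2+. Six-point concentration-response curve with 8-22 cells per concentration.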

[9] = target: T2, Amine oxidase [flavin-containing] A (Mus musculus, UniProt Q64133); experiment: Tested for in vitro antagonistic activity against Monoamine oxidase; type: functional
T2 sequence (Q64133 whole entry): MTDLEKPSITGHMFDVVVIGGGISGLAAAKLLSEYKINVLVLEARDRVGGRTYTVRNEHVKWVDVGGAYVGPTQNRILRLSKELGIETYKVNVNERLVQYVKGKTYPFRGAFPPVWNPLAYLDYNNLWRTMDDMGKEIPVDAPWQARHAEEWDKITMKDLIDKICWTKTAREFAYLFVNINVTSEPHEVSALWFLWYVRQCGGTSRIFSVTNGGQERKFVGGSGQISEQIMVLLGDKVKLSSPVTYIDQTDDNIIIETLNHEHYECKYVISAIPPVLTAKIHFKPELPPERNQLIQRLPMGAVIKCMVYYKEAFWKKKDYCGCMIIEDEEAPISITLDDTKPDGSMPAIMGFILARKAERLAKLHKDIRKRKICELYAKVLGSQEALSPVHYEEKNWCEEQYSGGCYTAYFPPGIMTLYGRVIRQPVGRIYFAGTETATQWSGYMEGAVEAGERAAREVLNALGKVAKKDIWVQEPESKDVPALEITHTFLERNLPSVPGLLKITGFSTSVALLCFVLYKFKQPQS
Summary of the method: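 Radioligand displacement of [125I]RTI-55 ([125I]methyl (1R,2S,3S,5S)-3-(4-iodophenyl)-8-methyl-8-azabicyclo[3.2.1]octane-2-carboxylate) from MAO-A. Compounds were first screened at 10 µM.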

[10] = (§3) Amount in vivo in rat plasma after intraperitoneal dose of 3 mg/Kg; type: ADME, organism-based; conditions: ip, read-out: Plasma level; summary of the method: as §1
[11] = target: T1, Glutamate receptor ionotropic, NMDA 2B; experiment: Tested for in vitro antagonistic activity against recombinant human N-methyl-D-aspartate glutamate receptor 2B; type: functional; summary of the method: as §2
[12] = target: T2, Amine oxidase [flavin-containing] A; experiment: Tested for in vitro antagonistic activity against Monoamine oxidase A; type: functional
Summary of the method: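 Displacement of [125I]RTI-55 binding at MAOA. IC50 given with range in parentheses. Initial screen at 10 µM, followed by concentration-response curves where inhibition was detected.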

Rattus norvegicus [13] = experiment: as §3; type: ADME, organism-based; conditions: ip, read-out: Plasma level; summary of the method: as §1

Metabotropic glutamate receptor 5 (Rattus norvegicus, UniProt P31424), sequence (P31424 whole entry): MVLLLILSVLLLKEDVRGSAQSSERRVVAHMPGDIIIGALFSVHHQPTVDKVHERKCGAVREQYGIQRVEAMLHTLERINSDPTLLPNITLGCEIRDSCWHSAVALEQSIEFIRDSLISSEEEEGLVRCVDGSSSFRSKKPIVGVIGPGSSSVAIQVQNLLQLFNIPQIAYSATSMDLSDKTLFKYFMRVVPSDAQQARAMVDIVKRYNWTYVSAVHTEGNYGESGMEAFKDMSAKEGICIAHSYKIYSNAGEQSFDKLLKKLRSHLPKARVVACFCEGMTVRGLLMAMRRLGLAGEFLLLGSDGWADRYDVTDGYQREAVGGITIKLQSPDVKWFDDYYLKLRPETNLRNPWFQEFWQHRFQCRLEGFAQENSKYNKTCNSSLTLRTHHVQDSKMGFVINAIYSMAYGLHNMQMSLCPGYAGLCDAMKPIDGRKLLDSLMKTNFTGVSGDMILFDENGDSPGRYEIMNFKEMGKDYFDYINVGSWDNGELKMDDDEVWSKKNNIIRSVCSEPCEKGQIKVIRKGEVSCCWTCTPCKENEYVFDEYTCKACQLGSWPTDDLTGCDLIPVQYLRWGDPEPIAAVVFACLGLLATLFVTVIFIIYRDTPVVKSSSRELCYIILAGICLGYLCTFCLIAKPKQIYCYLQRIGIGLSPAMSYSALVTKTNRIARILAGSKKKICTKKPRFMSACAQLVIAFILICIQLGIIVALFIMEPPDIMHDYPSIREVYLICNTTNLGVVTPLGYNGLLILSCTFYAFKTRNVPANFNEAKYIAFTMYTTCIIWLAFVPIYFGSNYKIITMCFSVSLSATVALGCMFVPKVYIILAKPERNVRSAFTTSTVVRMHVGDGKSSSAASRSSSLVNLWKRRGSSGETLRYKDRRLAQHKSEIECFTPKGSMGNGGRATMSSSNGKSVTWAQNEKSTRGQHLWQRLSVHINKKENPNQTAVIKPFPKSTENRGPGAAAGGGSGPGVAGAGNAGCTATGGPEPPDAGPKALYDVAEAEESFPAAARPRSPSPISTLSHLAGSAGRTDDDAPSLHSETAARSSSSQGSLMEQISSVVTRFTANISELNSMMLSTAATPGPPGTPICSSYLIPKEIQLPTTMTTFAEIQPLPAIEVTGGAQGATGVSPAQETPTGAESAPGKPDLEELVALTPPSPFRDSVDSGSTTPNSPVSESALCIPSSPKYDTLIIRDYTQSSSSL
Metabotropic glutamate receptor 5 (Homo sapiens, UniProt P41594), sequence (P41594 whole entry): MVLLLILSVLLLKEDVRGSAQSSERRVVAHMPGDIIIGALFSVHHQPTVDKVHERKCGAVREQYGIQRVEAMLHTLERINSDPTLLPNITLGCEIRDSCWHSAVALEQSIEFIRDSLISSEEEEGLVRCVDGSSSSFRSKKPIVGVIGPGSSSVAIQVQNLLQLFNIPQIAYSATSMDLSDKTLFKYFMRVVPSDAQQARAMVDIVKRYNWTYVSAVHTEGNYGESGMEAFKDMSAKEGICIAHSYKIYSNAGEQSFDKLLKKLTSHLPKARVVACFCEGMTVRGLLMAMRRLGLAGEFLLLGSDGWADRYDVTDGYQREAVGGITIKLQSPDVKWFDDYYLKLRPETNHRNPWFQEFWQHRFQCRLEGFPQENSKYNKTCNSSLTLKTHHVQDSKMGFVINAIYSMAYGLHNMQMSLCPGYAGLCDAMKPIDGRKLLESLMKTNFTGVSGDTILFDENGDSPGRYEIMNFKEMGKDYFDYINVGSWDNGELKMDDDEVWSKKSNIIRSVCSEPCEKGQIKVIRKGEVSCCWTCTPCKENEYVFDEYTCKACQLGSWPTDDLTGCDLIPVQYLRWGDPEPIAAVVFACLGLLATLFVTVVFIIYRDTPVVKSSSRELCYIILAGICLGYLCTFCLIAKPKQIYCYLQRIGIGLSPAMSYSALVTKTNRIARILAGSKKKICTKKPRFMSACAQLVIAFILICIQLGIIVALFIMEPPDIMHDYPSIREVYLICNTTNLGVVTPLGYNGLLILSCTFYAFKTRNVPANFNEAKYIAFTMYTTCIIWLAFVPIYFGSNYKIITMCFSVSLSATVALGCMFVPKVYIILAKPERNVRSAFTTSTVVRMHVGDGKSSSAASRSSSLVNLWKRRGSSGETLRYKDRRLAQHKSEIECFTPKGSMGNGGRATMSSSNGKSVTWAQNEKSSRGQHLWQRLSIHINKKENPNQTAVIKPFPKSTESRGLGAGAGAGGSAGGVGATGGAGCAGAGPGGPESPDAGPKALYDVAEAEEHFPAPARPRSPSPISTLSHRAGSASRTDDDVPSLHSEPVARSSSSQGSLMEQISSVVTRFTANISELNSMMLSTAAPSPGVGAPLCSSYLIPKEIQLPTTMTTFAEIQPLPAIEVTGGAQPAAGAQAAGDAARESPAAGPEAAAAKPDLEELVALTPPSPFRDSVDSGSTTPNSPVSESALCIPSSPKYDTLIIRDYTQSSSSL
Metabotropic glutamate receptor 1, sequence (Q13255 whole entry): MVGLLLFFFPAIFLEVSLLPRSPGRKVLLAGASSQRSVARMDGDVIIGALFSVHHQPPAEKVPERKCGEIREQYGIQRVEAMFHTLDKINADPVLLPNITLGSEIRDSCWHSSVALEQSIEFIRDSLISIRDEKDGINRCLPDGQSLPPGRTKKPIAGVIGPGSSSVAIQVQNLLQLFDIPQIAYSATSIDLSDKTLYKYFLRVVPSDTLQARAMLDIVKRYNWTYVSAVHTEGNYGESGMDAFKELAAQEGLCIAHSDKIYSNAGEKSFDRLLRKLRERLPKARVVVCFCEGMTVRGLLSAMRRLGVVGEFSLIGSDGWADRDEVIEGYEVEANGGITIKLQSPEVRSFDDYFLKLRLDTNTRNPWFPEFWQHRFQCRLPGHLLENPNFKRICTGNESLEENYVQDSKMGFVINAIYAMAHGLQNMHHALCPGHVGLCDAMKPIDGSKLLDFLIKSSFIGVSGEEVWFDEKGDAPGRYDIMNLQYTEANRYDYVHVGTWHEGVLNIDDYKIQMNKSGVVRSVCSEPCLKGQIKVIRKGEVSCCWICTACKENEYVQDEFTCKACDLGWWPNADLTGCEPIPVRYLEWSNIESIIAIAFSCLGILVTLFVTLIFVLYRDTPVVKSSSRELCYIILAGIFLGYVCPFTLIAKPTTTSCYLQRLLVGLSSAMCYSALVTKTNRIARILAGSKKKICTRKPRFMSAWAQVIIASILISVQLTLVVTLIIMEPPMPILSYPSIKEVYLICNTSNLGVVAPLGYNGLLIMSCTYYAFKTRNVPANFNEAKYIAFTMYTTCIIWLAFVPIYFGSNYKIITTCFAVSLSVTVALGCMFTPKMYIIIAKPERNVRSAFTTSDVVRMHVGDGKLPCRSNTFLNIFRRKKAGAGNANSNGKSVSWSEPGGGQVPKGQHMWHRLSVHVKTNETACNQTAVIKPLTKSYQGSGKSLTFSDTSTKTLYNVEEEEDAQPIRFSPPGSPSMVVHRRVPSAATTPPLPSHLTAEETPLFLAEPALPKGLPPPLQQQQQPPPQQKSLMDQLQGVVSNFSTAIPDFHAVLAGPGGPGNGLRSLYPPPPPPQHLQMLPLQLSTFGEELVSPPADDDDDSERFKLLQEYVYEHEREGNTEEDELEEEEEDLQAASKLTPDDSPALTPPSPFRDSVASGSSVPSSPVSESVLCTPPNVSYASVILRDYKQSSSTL
T1 sequence (Q13224 whole entry, one chain of several): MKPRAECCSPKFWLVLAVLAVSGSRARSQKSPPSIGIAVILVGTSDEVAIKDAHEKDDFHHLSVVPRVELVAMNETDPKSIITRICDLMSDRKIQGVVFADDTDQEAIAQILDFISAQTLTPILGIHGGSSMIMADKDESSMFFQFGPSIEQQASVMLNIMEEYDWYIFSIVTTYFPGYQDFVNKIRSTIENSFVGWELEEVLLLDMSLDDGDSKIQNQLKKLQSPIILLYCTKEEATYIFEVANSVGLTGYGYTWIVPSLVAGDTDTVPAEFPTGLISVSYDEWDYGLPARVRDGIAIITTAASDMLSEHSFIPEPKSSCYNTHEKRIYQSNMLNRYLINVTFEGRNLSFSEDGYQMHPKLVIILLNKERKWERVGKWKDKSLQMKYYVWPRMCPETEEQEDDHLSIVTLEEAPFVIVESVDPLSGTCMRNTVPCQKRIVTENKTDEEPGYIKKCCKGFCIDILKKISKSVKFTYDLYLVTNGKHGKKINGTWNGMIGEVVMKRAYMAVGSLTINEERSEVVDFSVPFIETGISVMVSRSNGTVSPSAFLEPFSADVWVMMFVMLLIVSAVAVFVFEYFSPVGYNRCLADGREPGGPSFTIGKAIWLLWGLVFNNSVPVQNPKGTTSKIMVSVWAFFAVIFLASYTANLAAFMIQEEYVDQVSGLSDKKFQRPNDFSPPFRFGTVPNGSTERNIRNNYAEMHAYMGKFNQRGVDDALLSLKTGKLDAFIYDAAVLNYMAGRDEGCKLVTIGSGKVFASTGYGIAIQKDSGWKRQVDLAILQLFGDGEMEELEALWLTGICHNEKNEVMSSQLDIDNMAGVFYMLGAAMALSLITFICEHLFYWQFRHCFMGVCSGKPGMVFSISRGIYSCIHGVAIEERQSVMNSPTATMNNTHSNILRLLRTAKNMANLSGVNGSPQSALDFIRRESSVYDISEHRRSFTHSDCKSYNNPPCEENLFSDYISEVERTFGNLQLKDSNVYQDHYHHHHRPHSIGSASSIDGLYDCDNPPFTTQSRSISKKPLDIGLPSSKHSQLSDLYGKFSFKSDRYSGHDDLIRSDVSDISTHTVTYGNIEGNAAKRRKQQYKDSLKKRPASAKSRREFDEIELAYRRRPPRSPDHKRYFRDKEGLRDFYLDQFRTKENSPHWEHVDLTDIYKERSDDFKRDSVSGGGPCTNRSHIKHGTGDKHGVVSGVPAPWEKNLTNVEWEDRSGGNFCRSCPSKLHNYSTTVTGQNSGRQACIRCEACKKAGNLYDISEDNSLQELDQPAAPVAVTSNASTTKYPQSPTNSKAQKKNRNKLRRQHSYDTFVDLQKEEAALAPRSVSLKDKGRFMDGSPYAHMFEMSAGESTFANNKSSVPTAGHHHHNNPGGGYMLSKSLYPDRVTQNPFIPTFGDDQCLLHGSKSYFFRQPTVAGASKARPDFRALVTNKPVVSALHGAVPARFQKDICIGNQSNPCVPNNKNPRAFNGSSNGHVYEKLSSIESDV

SMILES | logD [1] | Ki [2] | IC50 [3] | further results
Cc1nc(C#Cc2ccccc2)cs1 | 3.3 | 6 nM | 6 nM | 
Cc1nc(C#Cc2ccccn2)cs1 | 1.9 | 48 nM | 53 nM | 
Cc1nc(C#Cc2ccncc2)cs1 | 2.1 | 214 nM | 122 nM | 
Cc1cccc(C#Cc2ccccc2)n1 | 3.5 |  |  | ED50 (Rattus norvegicus [4]): 5 mg/kg; concentration (Rattus norvegicus [5]): 210 nM; IC50 [6]: > 100000 nM; concentration (Rattus norvegicus [7]): 830 nM; IC50 [8]: 18000 nM; IC50 [9]: 8000 nM; concentration [10]: 390 nM
C(#Cc1cscn1)c1ccccc1 | 2.6 | 142 nM | 97 nM | 
C(#Cc1nccs1)c1ccccc1 | 3.2 | 153 nM | 81 nM | 
Cc1csc(C#Cc2ccccc2)n1 | 2.6 | 32 nM | 13 nM | 
Cc1nc(C#Cc2cccnc2)cs1 | 2.1 |  |  | IC50 [11]: > 300000 nM; ED50 (Rattus norvegicus [4]): 1 mg/kg; IC50 [12]: 30000 nM; concentration (Rattus norvegicus [5]): 1000 nM; IC50 [6]: > 100000 nM; concentration (Rattus norvegicus [7]): 1400 nM; concentration (Rattus norvegicus [13]): 1200 nM
